Assays:
[1] = folding enthalpy; higher = less favourable; fluorescence melt of hairpins on a sequencing array, two-state fit; settings: sodium 0.088 M
Procedure, shortened: (§1)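 With Cy3 and quencher oligos annealed, library hairpins on a sequenced MiSeq flow cell were imaged for Cy3 fluorescence in 50 mM Na-HEPES pH 8.0, 25 mM NaCl, in 2.5 °C steps up to 60 °C. Melting temperature and folding enthalpy were derived from bootstrapped two-state fits of signals normalised to pre-quench Cy3 and to control constructs. Four replicates were combined by inverse variance, with fitted temperatures raised by 9.35 °C to match UV melts.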

[2] = melting temperature; fluorescence melt of hairpins on a sequencing array, two-state fit, raised by 9.35 °C to match UV melts; settings: sodium 0.088 M
Procedure, shortened: as §1

| Sequence | folding enthalpy [1] [kcal/mol] | Tm [2] [°C] |
| --- | --- | --- |
| GTGAACGAAAGTTGCAC ((((((....))).))) | -19.8 | 37.3 |
| GTGAACGAAAGTTGTCAC ((((((....)))..))) | -21.8 | 27.9 |
| GTGAACGAAAGTTTGCAC ((((((....)))..))) | -15.4 | 32 |
| GTGAACGGAAACGTTCAC (((((((....))))))) | -30 | 67.8 |
| GTGAAGCCGAAAGGCCAC (((..(((....)))))) | -15.6 | 47.8 |
| GTGAATCCGAAAGGACAC (((..(((....)))))) | -20.1 | 32.8 |
| GTGAATCGAAAGATCAC (((.(((....)))))) | -26.3 | 45.3 |
| GTGAATGGAAACATTTAC ((.((((....)))).)) | -32.9 | 36.5 |
| GTGACAGGAAACTGCCAC (((.(((....))).))) | -33 | 46.8 |
| GTGACCCGAAAGGGCAC (((.(((....)))))) | -22.9 | 62.4 |
| GTGACCGAAAGGTAGCAC ((((((....)))..))) | -16.9 | 36.1 |
| GTGACCGAAAGGTCTCAC ((((((....)))..))) | -10.6 | 41.2 |
| GTGACCGAAAGGTGGCAC ((((((....)))..))) | -16.3 | 40.7 |
| GTGACCGAAAGGTGTCAC ((((((....)))..))) | -25.4 | 45.8 |
| GTGACCGAAAGGTTTCAC ((((((....)))..))) | -13.1 | 34.8 |
| GTGACCGCGAAAGCGCAC (((..(((....)))))) | -8.65 | 40.3 |
| GTGACCGGAAACAGTCAC (((((.(....).))))) | -32.1 | 45.2 |
| GTGACCGGAAACGGTTGC (..((((....))))..) | -17.9 | 47.6 |
| GTGACGACGAAAGTCCAC (((..(((....)))))) | -13 | 38.2 |
| GTGACGCGAAAGCGACAC (((.(((....))).))) | -33.9 | 69.3 |
| GTGACGGCGAAAGCCCAC (((..(((....)))))) | -12.1 | 44.3 |
| GTGACGGGAAACCACCAC (((..((....))..))) | -15.7 | 27.4 |
| GTGACGGGAAACCATCAC ((((.((....)).)))) | -32.6 | 42.1 |

| Sequence | folding enthalpy [1] [kcal/mol] | Tm [2] [°C] |
| --- | --- | --- |
| GTGACGGGAAACTGTCAC (((((.(....).))))) | -37.8 | 54.8 |
| GTGACGTCGAAAGACCAC (((..(((....)))))) | -13.6 | 40.3 |
| GTGACTGGAAACAGCCAC (((.(((....))).))) | -41.7 | 47.9 |
| GTGACTGGAAACAGTTAC ((.((((....)))).)) | -29.2 | 45.5 |
| GTGACTGGAAACAGTTGC (..((((....))))..) | -22.9 | 39.3 |
| GTGAGAACGAAAGTTCAC (((..(((....)))))) | -18 | 43.9 |
| GTGAGACGAAAGTCACAC (((.(((....))).))) | -31.3 | 55.4 |
| GTGAGAGCGAAAGCTCAC (((..(((....)))))) | -14.5 | 48.6 |
| GTGAGCACGAAAGTGCAC (((..(((....)))))) | -8.71 | 60.1 |
| GTGAGCGAAAGCTACAC ((((((....))).))) | -16.1 | 49.1 |
| GTGAGGAAACTCAC (((((....))))) | -24.5 | 51.9 |
| GTGAGGCGAAAGCCCCAC (((.(((....))).))) | -22.8 | 53.8 |
| GTGAGTGAAAACTCAC ((((((....)))))) | -37.7 | 59.1 |
| GTGAGTGGAAACATTCGC (.((.((....)).)).) | -16.4 | 33.4 |
| GTGATACGAAAGTACCAC (((.(((....))).))) | -32.7 | 45.6 |
| GTGATAGGAAACTATCGC (.(((((....))))).) | -38.2 | 46.3 |
| GTGATCGAAAGATACAC ((((((....))).))) | -22.1 | 35.8 |
| GTGATCGAAAGATCAC ((((((....)))))) | -37.1 | 67.4 |
| GTGATCGAAAGATCTCAC ((((((....)))..))) | -11.4 | 39.1 |
| GTGATCGAAAGATTACAC ((((((....)))..))) | -20 | 38.5 |
| GTGATCGGAAACGATTGC (..((((....))))..) | -22.1 | 40.5 |
| GTGATGGGAAACCATCGC (.(((((....))))).) | -23.7 | 55.1 |
| GTGATGGGAAACCGTCAC ((((.((....)).)))) | -50.2 | 52.9 |

| Sequence | folding enthalpy [1] [kcal/mol] | Tm [2] [°C] |
| --- | --- | --- |
| GTGATTCGAAAGAAACAC (((.(((....))).))) | -30 | 46.5 |
| GTGATTGGAAACAATTAC ((.((((....)))).)) | -32.3 | 37.5 |
| GTGCACCGAAAGGTCAC (((.(((....)))))) | -26.3 | 52.5 |
| GTGCACGAAAGTGACCAC ((((((....)))..))) | -12.7 | 41.3 |
| GTGCACGAAAGTGGACAC ((((((....)))..))) | -15.2 | 52.6 |
| GTGCACGAAAGTGGCAC ((((((....))).))) | -25.1 | 59.4 |
| GTGCACGAAAGTGTCCAC ((((((....)))..))) | -10.8 | 34.8 |
| GTGCACGCGAAAGCGCAC (((..(((....)))))) | -15.4 | 56.3 |
| GTGCACGGAAACGCACAC (((..((....))..))) | -19.9 | 38.5 |
| GTGCAGCGAAAGCTTCAC (((.(((....))).))) | -27.6 | 51.6 |
| GTGCATGGAAACATACAC (((.(((....))).))) | -35 | 39.3 |
| GTGCCATCGAAAGATCAC (((..(((....)))))) | -5.32 | 38.4 |
| GTGCCCACGAAAGTGCAC (((..(((....)))))) | -15.5 | 44.9 |
| GTGCCCGAAAGGGAACAC ((((((....)))..))) | -15.2 | 52.5 |
| GTGCCCGAAAGGGACCAC ((((((....)))..))) | -11.3 | 49.5 |
| GTGCCGGGAAACCGGTGC (..((((....))))..) | -19.4 | 52.7 |
| GTGCCTCGAAAGAGACAC (((.(((....))).))) | -42.5 | 52.6 |
| GTGCCTCGAAAGAGCCAC (((.(((....))).))) | -21 | 43.2 |
| GTGCGAGAAATCGCAC ((((((....)))))) | -28 | 68.2 |
| GTGCGAGGAAACTCGTGC (..((((....))))..) | -23.3 | 48.4 |
| GTGCGAGGAAACTTGCGC (.((.((....)).)).) | -18.1 | 46 |
| GTGCGCGAAAGCGCCAC ((((((....))).))) | -8.65 | 52.2 |

Source: the array DNA melting data of Ke et al. (doi:10.1101/2024.01.08.574731)
